Results of several laboratories.
Lines come from different studies, so protocols differ.
CDK1: Cyclin-dependent kinase 1 (CDK1, Homo sapiens, UniProt P06493)
DPP4: Dipeptidyl peptidase 4 (DPP4, Homo sapiens, UniProt P27487)

| SMILES | target | read-out | action | technique | tested at | quantity | result |
| --- | --- | --- | --- | --- | --- | --- | --- |
| CCO[C@@H](Cc1ccc(OCCc2ccc(OS(C)(=O)=O)cc2)cc1)C(=O)O | CDK1 | enzyme activity | inhibitor | ADP detection | 10 µM | inhibition | 65.9% |
| Cn1c(=O)cc(N2CCC(N)CC2)n(Cc2nc3ccccc3c(=O)n2-c2ccc(F)cc2)c1=O | DPP4 | enzyme activity | inhibitor | – | 20 µM | inhibition | 19.9% |
| Cc1cc2cc(Oc3ccnc(Nc4cccc(CS(=O)(=O)NCCN(C)C)c4)n3)ccc2[nH]1 | CDK1 | enzyme activity | inhibitor | ADP detection | 100 µM | inhibition | 100% |
| Cn1c(=O)cc(N2CCC(N)CC2)n(Cc2nc3ccc(Br)cc3c(=O)n2-c2cccc(F)c2)c1=O | DPP4 | enzyme activity | inhibitor | – | 20 µM | inhibition | 46.8% |
| C=CC(=O)N1CCC(COCC(=O)N2CCN(c3nc(-c4cnc(N)nc4C(F)F)nc(N4CCOC[C@@H]4C)n3)CC2)CC1 | Cyclin-dependent kinase 9 (CDK9, Homo sapiens, UniProt P50750) | binding | – | competition with immobilised ligand | 1 µM | remaining binding | 100% |
| CNc1ncc2c(/C=C/C(=O)N3CCC(OC)CC3)nn(Cc3cccc(C(F)(F)F)c3)c2n1 | Cyclin-dependent kinase 1, with cyclin A2 (CDK1, Homo sapiens, UniProt P06493) | enzyme activity | inhibitor | radiometric | 1 µM | remaining activity | 86% |
| COc1cc(-c2cncc3c2CN(C)Cc2cc(N4CCNCC4)ccc2-3)cc(OC)c1OC | Cyclin-dependent kinase 9, with cyclin T1 (CDK9, Homo sapiens, UniProt P50750) | enzyme activity | inhibitor | – | 1 µM | remaining activity | 100% |
| COc1ccc(S(=O)(=O)N(CC(=O)NO)CC(C)C)cc1 | Stromelysin-2 (Homo sapiens, UniProt P09238) | enzyme activity | inhibitor | – | 0.5 µM | inhibition | 47.4% |
| CN(C)c1ncnc2c1ncn2[C@@H]1O[C@H](CCl)[C@@H](NC(=O)[C@@H](CSC(c2ccccc2)c2ccccc2)NC(=O)OC(C)(C)C)[C@H]1O | Aminopeptidase N (ANPEP, Homo sapiens, UniProt P15144) | enzyme activity | inhibitor | fluorescence | 10 µM | inhibition | 0% |
| O=C1NC(=NCc2cccs2)S/C1=C\c1ccc2ncccc2c1 | CDK1 | enzyme activity | inhibitor | ADP detection | 100 µM | inhibition | 100% |
| Cn1c(=O)cc(N2CCC(N)CC2)n(Cc2nc3ccc(Br)cc3c(=O)n2-c2ccc(F)cc2)c1=O | DPP4 | enzyme activity | inhibitor | – | 20 µM | inhibition | 27.3% |
| Cc1cc([C@@H](C)Nc2ccccc2C(=O)O)c2nc(N3CCC(F)(F)CC3)c(C#N)c(=O)n2c1 | RAC-alpha serine/threonine-protein kinase (AKT1, Homo sapiens, UniProt P31749) | binding | – | competition with immobilised ligand | 1 µM | remaining binding | 100% |
